# Calls of active or inactive are those of the source. No cut-off for these calls is given here.
# Tests used:
# [1] = molecular target: 5-hydroxytryptamine receptor 1D (Homo sapiens, UniProt P28221); assay: Displacement of [3H]5-hydroxytryptamine from human cloned 5HT1D receptor expressed in CHOK1 cells by liquid scintillation counting; type: cell-based, CHO-K1
# Outline: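 Membranes from CHO-K1 cells expressing cloned human 5-HT1D were purchased. Stopped by filtration over GF/B filters and counted by liquid scintillation. Ki derived from IC50 by Cheng-Prusoff. Each value is the mean of more than two runs done in duplicate or triplicate.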
# [2] = molecular target: 5-hydroxytryptamine receptor 1B (Homo sapiens, UniProt P28222); assay: Displacement of [3H]5-hydroxytryptamine from human cloned 5HT1B receptor expressed in CHOK1 cells by liquid scintillation counting; type: cell-based, CHO-K1
# Sequence of 5-hydroxytryptamine receptor 1B (P28222 whole entry): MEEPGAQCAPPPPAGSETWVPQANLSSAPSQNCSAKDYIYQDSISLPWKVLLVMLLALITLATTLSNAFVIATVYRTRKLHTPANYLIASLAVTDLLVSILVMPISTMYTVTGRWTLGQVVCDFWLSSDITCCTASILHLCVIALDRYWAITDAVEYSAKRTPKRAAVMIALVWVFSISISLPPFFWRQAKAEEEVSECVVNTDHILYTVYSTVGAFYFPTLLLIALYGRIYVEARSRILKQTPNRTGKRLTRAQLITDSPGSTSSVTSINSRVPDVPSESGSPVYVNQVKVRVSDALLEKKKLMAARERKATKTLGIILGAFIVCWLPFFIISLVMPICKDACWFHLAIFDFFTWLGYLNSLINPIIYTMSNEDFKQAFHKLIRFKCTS
# [3] = Displacement of [3H]5-hydroxytryptamine from rhesus monkey cloned 5HT1F receptor expressed in African green monkey COS7 cells by liquid scintillation counting; type: cell-based, Macaca mulatta; details: cos-7
# Outline: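 Rhesus monkey 5-HT1F cloned by PCR into pcDNA3.1 and transiently transfected into COS-7 cells. Membranes prepared by homogenization in 50 mM Tris-HCl, 5 mM EDTA, pH 7.4. Filtered over GF/B and counted by liquid scintillation. Ki calculated via Cheng-Prusoff. Mean of more than two runs in duplicate or triplicate.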
# [4] = molecular target: T1, Muscarinic acetylcholine receptor M2 (Homo sapiens, UniProt P08172); assay: Binding affinity to human muscarinic M2 receptor
# T1 sequence (P08172 whole entry): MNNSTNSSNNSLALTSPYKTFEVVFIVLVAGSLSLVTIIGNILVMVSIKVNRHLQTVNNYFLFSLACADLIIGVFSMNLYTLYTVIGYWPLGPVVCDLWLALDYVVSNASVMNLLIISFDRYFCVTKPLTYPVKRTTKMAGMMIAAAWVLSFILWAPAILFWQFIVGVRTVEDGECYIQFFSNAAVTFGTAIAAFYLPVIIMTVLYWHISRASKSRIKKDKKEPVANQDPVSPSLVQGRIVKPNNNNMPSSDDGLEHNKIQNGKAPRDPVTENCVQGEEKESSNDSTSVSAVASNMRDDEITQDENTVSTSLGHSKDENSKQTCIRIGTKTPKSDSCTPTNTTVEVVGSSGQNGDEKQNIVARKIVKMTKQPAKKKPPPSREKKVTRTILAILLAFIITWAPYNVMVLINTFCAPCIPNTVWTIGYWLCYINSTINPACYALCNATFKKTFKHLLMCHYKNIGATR
# [5] = molecular target: Beta-2 adrenergic receptor (Homo sapiens, UniProt P07550); assay: Binding affinity to human adrenergic beta2 receptor
# Sequence of Beta-2 adrenergic receptor (P07550 whole entry): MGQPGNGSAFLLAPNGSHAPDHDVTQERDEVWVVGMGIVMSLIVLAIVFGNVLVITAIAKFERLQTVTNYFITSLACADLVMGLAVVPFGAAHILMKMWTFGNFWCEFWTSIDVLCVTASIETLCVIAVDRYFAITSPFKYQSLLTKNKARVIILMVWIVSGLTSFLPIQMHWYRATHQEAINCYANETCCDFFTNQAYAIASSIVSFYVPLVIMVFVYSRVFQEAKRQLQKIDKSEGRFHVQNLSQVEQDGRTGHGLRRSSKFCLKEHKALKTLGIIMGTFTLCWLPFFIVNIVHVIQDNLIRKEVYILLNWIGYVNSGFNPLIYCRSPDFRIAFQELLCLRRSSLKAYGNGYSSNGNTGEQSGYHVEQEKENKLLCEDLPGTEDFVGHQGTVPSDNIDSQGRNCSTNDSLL
# [6] = molecular target: 5-hydroxytryptamine receptor 1B (Oryctolagus cuniculus) (UniProt P49144); assay: Agonist activity at rabbit 5HT1B receptor assessed as induction of saphenous vein contraction at 30 uM after 5 mins; type: functional, tissue-based
# Sequence of 5-hydroxytryptamine receptor 1B (Oryctolagus cuniculus) (P49144 whole entry): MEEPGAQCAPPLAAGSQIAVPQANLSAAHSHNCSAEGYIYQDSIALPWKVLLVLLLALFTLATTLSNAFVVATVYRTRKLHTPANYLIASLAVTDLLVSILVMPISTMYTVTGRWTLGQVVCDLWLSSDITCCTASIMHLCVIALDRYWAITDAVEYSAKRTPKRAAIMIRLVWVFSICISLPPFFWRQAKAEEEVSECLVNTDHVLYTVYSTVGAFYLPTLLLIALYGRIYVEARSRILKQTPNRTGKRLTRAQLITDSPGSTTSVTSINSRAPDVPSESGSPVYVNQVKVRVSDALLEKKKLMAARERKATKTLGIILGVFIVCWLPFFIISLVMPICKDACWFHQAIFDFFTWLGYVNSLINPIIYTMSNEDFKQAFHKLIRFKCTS
# D(2) dopamine receptor = D(2) dopamine receptor (Homo sapiens, UniProt P14416); assay: Binding affinity to human dopamine D2 receptor
# Sequence of D(2) dopamine receptor (P14416 whole entry): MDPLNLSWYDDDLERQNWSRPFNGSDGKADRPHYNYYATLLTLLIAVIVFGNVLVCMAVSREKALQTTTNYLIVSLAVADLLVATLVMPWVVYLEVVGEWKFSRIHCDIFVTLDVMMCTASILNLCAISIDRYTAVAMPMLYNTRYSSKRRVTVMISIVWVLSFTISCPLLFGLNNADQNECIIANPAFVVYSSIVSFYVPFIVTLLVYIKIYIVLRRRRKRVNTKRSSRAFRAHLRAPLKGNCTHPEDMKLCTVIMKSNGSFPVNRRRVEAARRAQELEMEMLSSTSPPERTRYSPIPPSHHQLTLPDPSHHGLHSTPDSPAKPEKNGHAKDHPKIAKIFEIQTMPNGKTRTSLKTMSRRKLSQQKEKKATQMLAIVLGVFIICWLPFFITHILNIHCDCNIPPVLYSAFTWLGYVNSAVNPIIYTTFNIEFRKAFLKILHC
# [7] = molecular target: Muscarinic acetylcholine receptor M3 (Homo sapiens, UniProt P20309); assay: Binding affinity to human muscarinic M3 receptor
# Sequence of Muscarinic acetylcholine receptor M3 (P20309 whole entry): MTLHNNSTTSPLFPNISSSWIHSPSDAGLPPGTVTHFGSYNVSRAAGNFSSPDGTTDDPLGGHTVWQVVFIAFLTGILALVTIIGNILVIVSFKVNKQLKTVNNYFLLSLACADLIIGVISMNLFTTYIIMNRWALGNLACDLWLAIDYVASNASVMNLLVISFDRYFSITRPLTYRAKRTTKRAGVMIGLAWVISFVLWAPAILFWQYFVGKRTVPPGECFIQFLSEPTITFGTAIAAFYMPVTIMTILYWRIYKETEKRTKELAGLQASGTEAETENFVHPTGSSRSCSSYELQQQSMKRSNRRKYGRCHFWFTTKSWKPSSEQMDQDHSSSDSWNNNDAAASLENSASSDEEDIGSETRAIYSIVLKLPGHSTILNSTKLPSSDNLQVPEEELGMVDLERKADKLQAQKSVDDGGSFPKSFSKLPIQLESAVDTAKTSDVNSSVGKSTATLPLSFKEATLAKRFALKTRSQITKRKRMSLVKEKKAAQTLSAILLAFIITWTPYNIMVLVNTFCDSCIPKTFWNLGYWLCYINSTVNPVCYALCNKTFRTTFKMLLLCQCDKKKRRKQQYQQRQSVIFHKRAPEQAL
# [8] = Displacement of [3H]5-hydroxytryptamine from human cloned 5HT1D receptor expressed in CHOK1 cells by liquid scintillation counting; details: cho-k1
# [9] = molecular target: T2, 5-hydroxytryptamine receptor 1A (Homo sapiens, UniProt P08908); assay: Binding affinity to 5HT1A receptor
# T2 sequence (P08908 whole entry): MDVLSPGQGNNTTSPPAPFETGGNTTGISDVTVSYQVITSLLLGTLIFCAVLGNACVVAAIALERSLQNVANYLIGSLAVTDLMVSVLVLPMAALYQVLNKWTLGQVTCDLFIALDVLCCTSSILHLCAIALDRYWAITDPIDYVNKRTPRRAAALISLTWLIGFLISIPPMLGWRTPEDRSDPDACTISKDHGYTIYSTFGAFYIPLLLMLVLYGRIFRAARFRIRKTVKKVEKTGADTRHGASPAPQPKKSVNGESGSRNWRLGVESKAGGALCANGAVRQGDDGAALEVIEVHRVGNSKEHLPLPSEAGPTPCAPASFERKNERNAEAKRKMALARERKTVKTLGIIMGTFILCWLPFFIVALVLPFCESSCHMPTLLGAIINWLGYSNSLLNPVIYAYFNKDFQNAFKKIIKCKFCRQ
# [10] = molecular target: 5-hydroxytryptamine receptor 1B (Oryctolagus cuniculus) (UniProt P49144); assay: Antagonist activity at rabbit 5HT1B receptor assessed as inhibition of sumatriptan-induced saphenous vein contraction at 30 uM; type: functional, tissue-based; parameters: scale not given: the % may be the effect or the level left
# Sequence of 5-hydroxytryptamine receptor 1D (P28221 whole entry): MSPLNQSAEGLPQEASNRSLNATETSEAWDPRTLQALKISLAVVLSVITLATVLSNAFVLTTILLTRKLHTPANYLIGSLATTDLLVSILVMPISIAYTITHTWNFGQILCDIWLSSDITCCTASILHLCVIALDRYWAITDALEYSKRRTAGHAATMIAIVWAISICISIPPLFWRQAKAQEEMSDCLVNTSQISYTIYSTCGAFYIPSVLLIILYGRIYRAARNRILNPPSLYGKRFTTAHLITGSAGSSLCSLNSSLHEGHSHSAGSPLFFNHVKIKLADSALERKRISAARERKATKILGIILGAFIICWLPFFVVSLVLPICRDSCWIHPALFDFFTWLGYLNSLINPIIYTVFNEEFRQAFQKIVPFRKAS
Compound,Ki [1] [nM],Ki [2] [nM],Ki [3] [nM],further results
CN1CCC(c2c[nH]c3ccc(NC(=O)CCCC(=O)Nc4ccc5[nH]cc(C6CCN(C)CC6)c5c4)cc23)CC1,0.95,0.76,> 10000,
O=C(Nc1ccc2[nH]cc(C3CCN(Cc4cccc(CN5CCC(c6c[nH]c7ccc(NC(=O)c8ccc(F)cc8)cc67)CC5)c4)CC3)c2c1)c1ccc(F)cc1,151,453,> 1000,
CN1CCC(c2c[nH]c3ccc(N)cc23)CC1,39.6,353,> 10000,
O=C(Nc1ccc2[nH]cc(C3CCN(CC(N4CCC(c5c[nH]c6ccc(NC(=O)c7ccc(F)cc7)cc56)CC4)C(F)(F)F)CC3)c2c1)c1ccc(F)cc1 (configuration not stated),> 1000,> 1000,24,
CN1CCC(c2c[nH]c3ccc(NC(=O)CCCCCCC(=O)Nc4ccc5[nH]cc(C6CCN(C)CC6)c5c4)cc23)CC1,0.9,1.3,> 10000,
CN1CCC(c2c[nH]c3ccc(NC(=O)CCCCCCCCCC(=O)Nc4ccc5[nH]cc(C6CCN(C)CC6)c5c4)cc23)CC1,0.9,1.3,> 10000,
O=C(Nc1ccc2[nH]cc(C3CCN(Cc4ccccc4)CC3)c2c1)c1ccc(F)cc1,> 1000,> 1000,32,
CN1CCC(c2c[nH]c3ccc(NC(=O)CCCCCCCCCCCC(=O)Nc4ccc5[nH]cc(C6CCN(C)CC6)c5c4)cc23)CC1,1.4,0.1,> 10000,
CN1CCC(c2c[nH]c3ccc(NC(=O)CC(=O)Nc4ccc5[nH]cc(C6CCN(C)CC6)c5c4)cc23)CC1,3.4,16,> 10000,
NCCc1c[nH]c2ccc(O)cc12 [SEROTONIN],,,35,
CN1CCC(c2c[nH]c3ccc(NC(=O)CCCCCCCCCCCCCCC(=O)Nc4ccc5[nH]cc(C6CCN(C)CC6)c5c4)cc23)CC1,11.3,0.81,> 10000,
O=C(Nc1ccc2[nH]cc(C3CCN(CCCCCCCN4CCC(c5c[nH]c6ccc(NC(=O)c7ccc(F)cc7)cc56)CC4)CC3)c2c1)c1ccc(F)cc1,0.3,79,> 10000,IC50 [4]: 3200 nM; IC50 [5]: > 10000 nM; Activity [6]: inactive; IC50 (D(2) dopamine receptor): 700 nM; IC50 [7]: > 50000 nM
CN1CCC(c2c[nH]c3ccc(NC(=O)CCCCCCCCC(=O)Nc4ccc5[nH]cc(C6CCN(C)CC6)c5c4)cc23)CC1,0.95,0.79,> 10000,
O=C(Nc1ccc2[nH]cc(C3CCN(CCO)CC3)c2c1)c1ccc(F)cc1,> 1000,> 1000,9,
O=C(Nc1ccc2[nH]cc(C3CCN(CCN4CCC(c5c[nH]c6ccc(NC(=O)c7ccc(F)cc7)cc56)CC4)CC3)c2c1)c1ccc(F)cc1,219,> 10000,> 10000,
NC(=O)c1ccc2[nH]cc(C3=CCC(NCCCCCCCNC4CC=C(c5c[nH]c6ccc(C(N)=O)cc56)CC4)CC3)c2c1 (configuration not stated),,,,IC50 [8]: 0.05 nM; IC50 [9]: 1.83 nM
O=C(Nc1ccc2[nH]cc(C3CCN(CCCCCCCCCN4CCC(c5c[nH]c6ccc(NC(=O)c7ccc(F)cc7)cc56)CC4)CC3)c2c1)c1ccc(F)cc1,1,126,> 10000,

Compound,Ki [1] [nM],Ki [2] [nM],Ki [3] [nM],further results
O=C(Nc1ccc2[nH]cc(C3CCN(CCCN4CCC(c5c[nH]c6ccc(NC(=O)c7ccc(F)cc7)cc56)CC4)CC3)c2c1)c1ccc(F)cc1,79,> 10000,> 10000,
CN(C)CCCN1CCC(c2c[nH]c3ccc(NC(=O)c4ccc(F)cc4)cc23)CC1,> 1000,> 1000,124,
O=C(Nc1ccc2[nH]cc(C3CCN(CCOCCOCCN4CCC(c5c[nH]c6ccc(NC(=O)c7ccc(F)cc7)cc56)CC4)CC3)c2c1)c1ccc(F)cc1,1.5,18,27,
O=C(Nc1ccc2[nH]cc(C3CCN(CCN4CCCCC4)CC3)c2c1)c1ccc(F)cc1,> 1000,> 1000,> 1000,
CCCCCCCCN1CCC(c2c[nH]c3ccc(NC(=O)c4ccc(F)cc4)cc23)CC1,> 1000,> 1000,> 10000,
O=C(Nc1ccc2[nH]cc(C3CCN(CCCCCCCCCCCCN4CCC(c5c[nH]c6ccc(NC(=O)c7ccc(F)cc7)cc56)CC4)CC3)c2c1)c1ccc(F)cc1,13,> 10000,> 10000,
O=C(Nc1ccc2[nH]cc(C3CCN(C/C=C/CN4CCC(c5c[nH]c6ccc(NC(=O)c7ccc(F)cc7)cc56)CC4)CC3)c2c1)c1ccc(F)cc1,24,103,> 1000,
O=C(Nc1ccc2[nH]cc(C3CCN(CCOCCOCCOCCN4CCC(c5c[nH]c6ccc(NC(=O)c7ccc(F)cc7)cc56)CC4)CC3)c2c1)c1ccc(F)cc1,3.9,32,28,
O=C(Nc1ccc2[nH]cc(C3CCN(CCCCCCCCCCN4CCC(c5c[nH]c6ccc(NC(=O)c7ccc(F)cc7)cc56)CC4)CC3)c2c1)c1ccc(F)cc1,13,38,> 10000,
CN1CCC(c2c[nH]c3ccc(NC(=O)CCCCCCCCCCCCC(=O)Nc4ccc5[nH]cc(C6CCN(C)CC6)c5c4)cc23)CC1,1.7,0.5,> 10000,Activity [6]: 24%; Activity [10]: 58%
O=C(Nc1ccc2[nH]cc(C3CCN(CCCCCCCCCCCN4CCC(c5c[nH]c6ccc(NC(=O)c7ccc(F)cc7)cc56)CC4)CC3)c2c1)c1ccc(F)cc1,13,126,> 10000,
O=C(Nc1ccc2[nH]cc(C3CCN(CCCCCCN4CCC(c5c[nH]c6ccc(NC(=O)c7ccc(F)cc7)cc56)CC4)CC3)c2c1)c1ccc(F)cc1,0.6,100,> 10000,
NC(=O)C(CN1CCC(c2c[nH]c3ccc(NC(=O)c4ccc(F)cc4)cc23)CC1)N1CCC(c2c[nH]c3ccc(NC(=O)c4ccc(F)cc4)cc23)CC1 (configuration not stated),> 1000,> 1000,48,
CN1CCC(c2c[nH]c3ccc(NC(=O)c4ccc(F)cc4)cc23)CC1,,,3,
CN1CCC(c2c[nH]c3ccc(NC(=O)CCCCCCCCCCCCCC(=O)Nc4ccc5[nH]cc(C6CCN(C)CC6)c5c4)cc23)CC1,2.3,0.58,> 10000,
O=C(O)CCCCCCCCCN1CCC(c2c[nH]c3ccc(NC(=O)c4ccc(F)cc4)cc23)CC1,> 1000,> 1000,> 1000,
CNS(=O)(=O)Cc1ccc2[nH]cc(CCN(C)C)c2c1,,,234,

# From ChEMBL document CHEMBL1150432 (J Med Chem, 2008)
